# sEH activator: soluble epoxide hydrolase (human) activation. P34913. purified human sEH enzymatic activity, activator screen. activation, % at 2 µM. 0.04% of 91,000 active. AID 717; in the data active means activation above about 37%
# Rev-RRE block: inhibitors of HIV-1 Rev-RRE RNA interaction. Rev peptide-RRE RNA binding, FRET. inhibition, % at 8 µM. 0.79% of 97,000 active;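 active means inhibition above the screen-wide mean plus 3 SD, cut at about 35% in these data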;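 further: 0% = median DMSO wells and 100% = median Neomycin B control wells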
#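 Test system – labelled RRE RNA duplex and labelled Rev peptide · Reagent – labelled Rev peptide · Doses – one concentration, 8 µM nominal · Incubation – 5 + 15 min at 25 °C · Signal – FRET fluorescence readout · Read-out basis – % inhibition of FRET ratio versus controls · Control set – DMSO wells as 0% and neomycin B wells as 100% inhibition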
# ERa SRC1 inh: ER-alpha (human) coactivator binding inhibition; P03372; TR-FRET ER-alpha LBD / SRC-1 peptide, estradiol-bound; inhibition, % at 25.6 µM; 1.7% of 86,000 active; AID 629; in the data active means inhibition above about 50%;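 further: 0% = receptor plus peptide control and 100% = peptide only without receptor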
# Target sequence (P03372 whole entry, looked up, the tested form may be a part): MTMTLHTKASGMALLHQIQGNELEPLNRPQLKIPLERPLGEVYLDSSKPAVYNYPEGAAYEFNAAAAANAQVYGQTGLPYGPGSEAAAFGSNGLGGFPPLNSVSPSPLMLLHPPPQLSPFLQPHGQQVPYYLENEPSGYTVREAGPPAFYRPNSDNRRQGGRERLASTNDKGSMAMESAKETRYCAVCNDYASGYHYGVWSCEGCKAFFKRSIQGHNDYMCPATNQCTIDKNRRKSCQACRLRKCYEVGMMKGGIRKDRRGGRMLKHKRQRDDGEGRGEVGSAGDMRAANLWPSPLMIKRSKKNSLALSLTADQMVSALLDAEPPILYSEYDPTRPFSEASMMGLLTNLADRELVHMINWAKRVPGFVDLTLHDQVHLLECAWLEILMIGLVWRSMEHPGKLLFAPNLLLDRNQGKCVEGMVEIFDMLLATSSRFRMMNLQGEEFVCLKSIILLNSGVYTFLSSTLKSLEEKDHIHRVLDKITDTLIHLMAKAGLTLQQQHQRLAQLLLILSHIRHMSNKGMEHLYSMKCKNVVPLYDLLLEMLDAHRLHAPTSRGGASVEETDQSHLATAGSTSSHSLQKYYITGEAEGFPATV
# ERa coact pot: enhances coactivator binding to human estrogen receptor alpha; TR-FRET ERalpha-LBD/SRC-Cy5 coactivator binding, 2 h; 100 = basal binding, no effect; coactivator binding (% of control), % at 25.6 µM; 1.3% of 86,000 active; in the data active means activity above about 200%;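 further: binding measured in presence of low estradiol as agonist stimulus; 0% = peptide alone without receptor and 100% = receptor with peptide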
# ERb SRC1 inh: blocks coactivator binding to human estrogen receptor beta. Q92731. TR-FRET ER-beta LBD / SRC1-Cy5 peptide binding; receptor agonist-loaded with 1 µM estradiol. inhibition, % at 25.6 µM. 1.3% of 86,000 active. AID 633;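 active means compounds whose percent inhibition of the receptor-coactivator binding signal exceeds about 50% in the single-dose screen, limit read from the data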;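 further: 0% = receptor plus peptide wells without compound and 100% = peptide-only wells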
# sEH inhibitor: inhibitors of human soluble epoxide hydrolase; recombinant human sEH enzymatic activity assay; inhibition, % at 2 µM; 0.34% of 91,000 active; in the data active means inhibition above about 80%
# * = called active by the depositor; . = no result given; [ ] = another dose, or the depositor's remark. Hits are enriched below; roughly 3.5% of the tested compounds scored in any of these assays.
SMILES,sEH activator,Rev-RRE block,ERa SRC1 inh,ERa coact pot,ERb SRC1 inh,sEH inhibitor
COCCn1nnnc1CN1C2CCCC1CC(NC(C)=O)C2 (configuration not stated),-5,8,6,99,1,7
O=C1CC(=O)N(Cc2ccco2)C(=S)N1,-1,77*,28,70,30,2
O=C(CCN1CCCC1Cc1ccccc1)c1ccc2c(c1)OCCO2 (configuration not stated),-2,6,5,99,5,3
c1coc(Cn2nnnc2CN2CCN(C3CCCC3)CC2)c1,-6,5,2,94,14,2
COC(=O)c1ccc(CSc2nc(C)nc3sc(C)c(C)c23)o1,1,3,55*,119,43,-1
CSc1cccc(NC(=O)C2CCCN(S(=O)(=O)c3cnc[nH]3)C2)c1 (configuration not stated),.,2,-9,121,-5,.
COc1cccc(-c2nn(-c3ccccc3)cc2C(=O)n2nnc3ccccc32)c1,-7,0,8,105,3,10
CCCCCCN1C=CC(=C/C=C(\C#N)C(=O)OCC)C=C1,.,139*[fluorescence artefact?],-7,101,1,.
CN(C)S(=O)(=O)N(CC(=O)Nc1ccccc1C(F)(F)F)c1ccccc1,-4,-2,70*[fluorescence artefact?],67,34,4
COc1ccc(-c2noc(CCC(=O)Nc3cccc(C)c3)n2)cc1,-5,5,-13,108,-8,6
CCOC(=O)C1=C(O)/C(=C\c2ccc(CNC(=O)C(=O)Nc3ccccc3)o2)N=C1C,5,11,81*,38,72*,-7
COc1cccc(C2C(C(C)=O)=C(O)C(=O)N2Cc2ccco2)c1 (configuration not stated),2,0,58*[fluorescence artefact?],153,-6,-3
O=C(CCSc1ccc(Cl)cc1)NC12CC3CC(CC(C3)C1)C2,-80,16,.,.,.,81*
Nc1ccc2nc3n(c(=O)c2c1)CCC3,11,.,11,215*,18,-7
CS(=O)c1ccccc1COC(=O)Nc1cccc(Cl)c1 (configuration not stated),-1,11,.,.,.,4
CCOc1ccc2nc(SCC(=O)NC(=O)NCc3ccco3)[nH]c2c1,-1,-2,38,74,56*[fluorescence artefact?],1
COc1cccc(C(=O)Nc2nc(-c3ccc(S(=O)(=O)N4CCOCC4)cc3)cs2)c1,-6,-9,-34,463*[fluorescence artefact?],5,12
CCOC(=O)c1ccccc1NC(=O)c1cccc2c1C(=O)N(C1CCN(C(=O)OCC)CC1)C2,-11,7,6,123,6,9
CC(=O)N(CCc1ccccc1C)Cc1cc2cc3c(cc2[nH]c1=O)OCO3,0,6,10,68,12,-1
S=c1[nH]nc(-c2ccc3ccccc3n2)o1,-20,5,0,471*[fluorescence artefact?],-2,21
O=C1c2cccc3c(N4CCCCC4)ccc(c23)C(=O)N1c1ccc(Cl)cn1,5,121*[fluorescence artefact?],5,90,14,-6
CCOC(=O)C1Cc2c([nH]c3ccccc23)CN1 (configuration not stated),7,8,-6,136,4,-6
C=CCn1c(SCc2cc(=O)n3ccsc3n2)nnc1C1CCCCC1,14,-10,82*[fluorescence artefact?],75,55*[fluorescence artefact?],-14
Cc1sc2ncn3cnnc3c2c1C,4,5,-6,115,2,-1
O=C(CSc1nnnn1C1CCCCC1)N1c2ccccc2Sc2ccccc21,11,11,0,106,-3,-14
SMILES,sEH activator,Rev-RRE block,ERa SRC1 inh,ERa coact pot,ERb SRC1 inh,sEH inhibitor
COc1cc(C2Nc3cccc4cccc(c34)N2)cc(OC)c1O,8,9,54*[fluorescence artefact?],46,82*[fluorescence artefact?],-9
Cc1cc(C)n(-c2ccc(C(=O)OCC(=O)c3ccc(Br)s3)cc2)n1,9,16,2,207*,5,-11
COc1ccc(-c2noc(CCC(=O)Nc3nc4ccccc4s3)n2)cc1,-4,4,14,208*[fluorescence artefact?],-2,3
CCCSc1nnc(NC(=O)Nc2ccc(F)cc2)s1,.,.,11,247*,8,.
CCc1ccc(N=CC2=C(O)CC(c3ccco3)CC2=O)cc1 (configuration not stated),-10,0,-3,109,-17,7
CCOC(=O)C1CCN(S(=O)(=O)c2ccc(C(=O)OC)cc2)CC1,-8,2,-9,111,-3,9
Cc1cc(NC(=O)CSc2nnc3c(C)cc4cc5c(cc4n23)OCO5)no1,.,.,52*[fluorescence artefact?],171,26,.
N#Cc1c2n(c3c(=O)n(Cc4ccc(Cl)cc4)cnc13)CCCC2,8,9,5,117,-5,-10
CCCCc1c(C)nn(-c2nnc3c4ccccc4n(CC)c3n2)c1C,1,5,52*[fluorescence artefact?],141,31,0
Cc1ccc2[nH]c3c(c2c1)CN(C(=O)CN1CCN(c2ccccn2)CC1)CC3,.,.,-1,113,-6,.
Cc1ccccc1-c1nnc(SCC(=O)Nc2cccc(C)c2C)o1,-13,7,-5,124,6,13
O=c1[nH]c2cc3c(cc2cc1CN(Cc1nnnn1CC1CCCO1)C1CCCCC1)OCO3 (configuration not stated),10,39*,4,101,-3,-9
COc1ccc(-c2nnc(SCC(=O)c3ccc[nH]3)o2)cc1,0,3,.,.,.,2
CCCCCCc1cc2cc(-c3nnc(-c4ccccc4OC)o3)c(=O)oc2cc1O,9,143*[fluorescence artefact?],47,50,28,-9
COC(=O)c1cc2c(=O)n3ccccc3nc2n(Cc2cccnc2)c1=N,7,11,-9,105,6,-5
COCC(=O)N1CCC(n2nnc3cc(F)ccc32)CC1,-7,4,-7,110,4,5
Cn1c(NCc2cccs2)nc2ccccc21,4,6,-3,105,-1,-5
Fc1ccc(Cn2nnnc2CN2CCN(C3CCCCC3)CC2)cc1,16,-1,-4,218*[fluorescence artefact?],1,-14
COc1ccccc1N1CCN(C(=O)C(NS(=O)(=O)c2cccs2)c2ccccc2)CC1 (configuration not stated),-3,7,5,97,9,2
O=C1NN(c2ccc(Cl)c(Cl)c2)C(=O)/C1=C/c1cccc(OC(=O)c2cccs2)c1,18,11,51*,66,28,-19
COc1ccc(C(=S)N2CCOCC2)cc1OC(=O)c1cc([N+](=O)[O-])c(C)c([N+](=O)[O-])c1,6,1,.,.,.,-7
CC(C)Cc1nc2oc3c(NCc4cccnc4)ncnc3c2c2c1CCC2,.,1,.,.,.,.
O=C(CSc1nnc(-c2cccc(Cl)c2)o1)Nc1ccc2c(c1)OCCO2,-5,13,54*[fluorescence artefact?],145,22,5
COc1ccccc1C(=O)Nc1nc(-c2cccs2)c(NC(C)=O)s1,0,2,66*,72,35,2
COc1ccc(CCNC(=O)c2cc(-c3cc(Cl)cc(Cl)c3)oc2C)cc1,13,0,.,.,.,-11
Cc1ccc(CNC(=O)c2cc3c(C)nc4ccccc4c3o2)cc1,1,0,57*[fluorescence artefact?],171,32,1
